According to ChEMBL document CHEMBL1944509, “Methyl-monofluorination of ibuprofen selectively increases its inhibitory activity toward cyclooxygenase-1 leading to enhanced analgesic activity and reduced gastric damage in vivo” (Bioorg Med Chem Lett, 2011):

Experiments:
[1] = Tmax in ICR mouse at 5 mg/kg, iv; format: ADME, organism-based; set-up: dose 5 mg/kg, route intravenous; conditions: in vivo
Rattus norvegicus [2] = experiment: Antiinflammatory activity in Wistar albino rat assessed as inhibition of carrageenan-induced paw edema at 30 mg/kg, ig administered 1 hr before carrageenan challenge measured after 4 hrs post carrageenan challenge by plethysmometer; format: functional; conditions: po, route intragastric
How it was run: (§1)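 Male Wistar rats (140–160 g), three groups of eight; drug as 0.5% CMC suspension i.g., controls given CMC only. 1 h later, 0.1 ml of 0.1% carrageenan in 0.9% NaCl injected sub-plantar into right hind paw. Paw volume read by plethysmometer hourly to 6 h and at 24 h; inhibition % = (Vc − Vt)/Vc × 100 from mean volume increases; mean ± SEM.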

Rattus norvegicus [3] = experiment: Gastrointestinal toxicity in Wistar rat assessed as ulcerogenic effect at 100 mg/kg, po measured after 17 hrs post treatment (Rvb =0.50 +/- 0.41); format: organism-based; set-up: dose 100 mg/kg, route oral; conditions: in vivo
How it was run: (§2)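 Wistar rats, 150–200 g, eight per group, fasted at least 8 h with water ad libitum. Drug is given orally as a 0.5% CMC suspension at 10 ml/kg; controls get 0.5% CMC. Food is returned after 30 min. At 17 h rats are killed with CO₂ and stomachs removed. Damage score is the summed lesion lengths in mm per rat; mean ± SEM.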

[4] = Plasma concentration in ICR mouse at 10 mg/kg, po after 0.25 hrs by HPLC/MS/MS analysis; format: ADME, organism-based; set-up: dose 10 mg/kg, route oral
[5] = Drug level in ICR mouse brain at 5 mg/kg, iv after 0.083 hrs by HPLC/MS/MS analysis; format: ADME, organism-based; set-up: dose 5 mg/kg, route intravenous; conditions: read-out: Drug uptake
[6] = Drug level in ICR mouse brain at 10 mg/kg, po after 6 hrs by HPLC/MS/MS analysis; format: ADME, organism-based; set-up: dose 10 mg/kg, route oral; conditions: read-out: Drug uptake
Nucleic Acid [7] = experiment: Ratio of drug level in brain to plasma in ICR mouse at 5 mg/kg, iv after 4 hrs by HPLC/MS/MS analysis; format: ADME, organism-based; set-up: dose 5 mg/kg, route intravenous
Nucleic Acid [8] = experiment: Ratio of drug level in brain to plasma in ICR mouse at 5 mg/kg, iv after 6 hrs by HPLC/MS/MS analysis; format: ADME, organism-based; set-up: dose 5 mg/kg, route intravenous
Nucleic Acid [9] = experiment: Ratio of drug level in brain to plasma in ICR mouse at 10 mg/kg, po after 6 hrs by HPLC/MS/MS analysis; format: ADME, organism-based; set-up: dose 10 mg/kg, route oral
Rattus norvegicus [10] = experiment: Antiinflammatory activity in Wistar albino rat assessed as inhibition of carrageenan-induced paw edema at 33.6 mg/kg, ig administered 1 hr before carrageenan challenge measured after 4 hrs post carrageenan challenge by plethysmometer; format: functional; conditions: po, route intragastric; how it was run: as §1
[11] = molecular target: Prostaglandin G/H synthase 1 (Homo sapiens, UniProt P23219); experiment: Inhibition of COX1 in human HEL 92.1.7 cells assessed as thromboxane B2 production incubated for 30 mins before arachidonic acid addition measured after 15 mins by ELISA; format: cell-based
How it was run: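 HEL92.1.7 cells at 10⁸/ml in fresh medium, incubated with drug (10⁻⁶–10 μM range) for 30 min at 37 °C. TXB₂ is measured in cell-free supernatant by ELISA and expressed as a ratio to vehicle-only cultures; mean ± SD; IC50 from the concentration–response curve.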

[12] = Apparent half life in ICR mouse at 5 mg/kg, iv; format: ADME, organism-based; set-up: dose 5 mg/kg, route intravenous; conditions: in vivo, read-out: t1/2(app) (converted)
[13] = Clearance in ICR mouse at 5 mg/kg, iv; format: ADME, organism-based; set-up: dose 5 mg/kg, route intravenous; conditions: in vivo
[14] = Apparent half life in ICR mouse at 10 mg/kg, po; format: ADME, organism-based; set-up: dose 10 mg/kg, route oral; conditions: in vivo, read-out: t1/2(app) (converted)
Mus musculus [15] = experiment: Analgesic activity in Swiss albino mouse assessed as inhibition of acetic acid-induced writhing at 33.6 mg/kg, ig administered 1 hr before acetic acid challenge measured 10 mins post acetic acid challenge; format: functional; conditions: po, route intragastric
How it was run: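 Male Swiss albino mice (22–24 g), three groups, n = 8; drug suspended in 0.5% CMC given i.g. (0.3 ml/10 g) 1 h before i.p.-unspecified injection of 1% (v/v) acetic acid at 0.1 ml/10 g. Writhes counted for 10 min starting 10 min after acetic acid; activity as percent decrease in writhing versus vehicle control; mean ± SEM, ANOVA then t-test.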

Rattus norvegicus [16] = experiment: Gastrointestinal toxicity in Wistar rat assessed as ulcerogenic effect at 108.8 mg/kg, po measured after 17 hrs post treatment (Rvb =0.50 +/- 0.41); format: organism-based; set-up: dose 108.8 mg/kg, route oral; conditions: in vivo; how it was run: as §2
Nucleic Acid [17] = experiment: Ratio of drug level in brain to plasma in ICR mouse at 10 mg/kg, po after 0.083 hrs by HPLC/MS/MS analysis; format: ADME, organism-based; set-up: dose 10 mg/kg, route oral
Nucleic Acid [18] = experiment: Ratio of drug level in brain to plasma in ICR mouse at 10 mg/kg, po after 2 hrs by HPLC/MS/MS analysis; format: ADME, organism-based; set-up: dose 10 mg/kg, route oral
Nucleic Acid [19] = experiment: Ratio of drug level in brain to plasma in ICR mouse at 10 mg/kg, po after 4 hrs by HPLC/MS/MS analysis; format: ADME, organism-based; set-up: dose 10 mg/kg, route oral
[20] = molecular target: T1, Prostaglandin G/H synthase 1 (Ovis aries, UniProt P05979); experiment: Inhibition of ovine COX1 by EIA
T1 sequence (P05979 whole entry): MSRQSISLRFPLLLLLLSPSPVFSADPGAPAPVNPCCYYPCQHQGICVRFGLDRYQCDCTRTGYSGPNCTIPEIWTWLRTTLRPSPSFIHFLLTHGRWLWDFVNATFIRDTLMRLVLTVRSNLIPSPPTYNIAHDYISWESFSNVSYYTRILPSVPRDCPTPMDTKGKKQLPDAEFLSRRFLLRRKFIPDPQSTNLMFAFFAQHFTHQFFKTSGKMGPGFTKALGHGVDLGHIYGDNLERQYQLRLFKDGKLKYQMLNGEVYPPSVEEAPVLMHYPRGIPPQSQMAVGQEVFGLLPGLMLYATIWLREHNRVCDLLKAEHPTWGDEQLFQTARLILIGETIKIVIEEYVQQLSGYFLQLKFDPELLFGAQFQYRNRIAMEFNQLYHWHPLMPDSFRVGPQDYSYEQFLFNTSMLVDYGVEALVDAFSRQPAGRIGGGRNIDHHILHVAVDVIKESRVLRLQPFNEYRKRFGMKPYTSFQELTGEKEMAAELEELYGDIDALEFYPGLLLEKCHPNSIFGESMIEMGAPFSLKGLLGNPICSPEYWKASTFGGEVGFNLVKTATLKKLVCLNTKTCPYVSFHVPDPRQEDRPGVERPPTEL

Mus musculus [21] = experiment: Ratio of drug level in brain to plasma in ICR mouse at 5 mg/kg, iv
Mus musculus [22] = experiment: Ratio of drug level in brain to plasma in ICR mouse at 10 mg/kg, po

Chain of Prostaglandin G/H synthase 1 (Homo sapiens, UniProt P23219) (P23219 whole entry): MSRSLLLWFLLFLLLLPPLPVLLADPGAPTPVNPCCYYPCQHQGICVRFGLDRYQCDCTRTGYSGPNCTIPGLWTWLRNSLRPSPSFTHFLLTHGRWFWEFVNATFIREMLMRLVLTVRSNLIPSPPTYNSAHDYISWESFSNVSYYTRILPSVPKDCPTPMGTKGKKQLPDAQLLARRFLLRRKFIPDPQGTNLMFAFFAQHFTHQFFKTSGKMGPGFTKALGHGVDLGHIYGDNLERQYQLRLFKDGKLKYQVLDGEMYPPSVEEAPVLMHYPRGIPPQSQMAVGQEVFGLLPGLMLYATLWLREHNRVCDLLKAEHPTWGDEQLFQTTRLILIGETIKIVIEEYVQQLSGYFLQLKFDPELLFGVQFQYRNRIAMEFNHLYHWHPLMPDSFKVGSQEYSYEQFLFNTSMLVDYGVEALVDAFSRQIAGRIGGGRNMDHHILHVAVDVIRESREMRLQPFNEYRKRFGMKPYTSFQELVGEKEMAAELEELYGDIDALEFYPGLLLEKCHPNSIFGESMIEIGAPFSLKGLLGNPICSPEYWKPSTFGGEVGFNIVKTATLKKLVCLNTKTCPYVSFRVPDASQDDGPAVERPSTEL

In the case of `CC(C)Cc1ccc([C@H](C)C(=O)O)cc1` [DEXIBUPROFEN], the Tmax [1] is reported as 4.8 min, the inhibition in vivo at 30 mg/kg (Rattus norvegicus [2]) is reported as 29.5% and the Activity (Rattus norvegicus [3]) is reported as “Toxic”. For the same compound, the concentration at 0.25 h [4] was 33600 ng/mL, the concentration at 0.083 h [5] was 1260 ng/g and the concentration at 6 h [6] was 43.1 ng/g. It also gave a BPR (Nucleic Acid [7]) of 0.044 mL/g, a BPR (Nucleic Acid [8]) of 0.059 mL/g and a BPR (Nucleic Acid [9]) of 0.036 mL/g.
For `CC(C)Cc1ccc([C@H](CF)C(=O)O)cc1`, the inhibition in vivo at 33.6 mg/kg (Rattus norvegicus [10]) was 41.3%, the IC50 [11] was 1.23 nM and the inhibition [11] was “Dose-dependent effect”. For the same compound, the half-life [12] was 52.8 min, the Tmax [1] was 4.8 min and the clearance [13] was 3.5 mL/min/kg. For the same compound, the half-life [14] was 45 min, the inhibition in vivo at 33.6 mg/kg (Mus musculus [15]) was 50% and the Activity (Rattus norvegicus [16]) was “Toxic”. The concentration at 0.25 h [4] was 42100 ng/mL, the concentration at 0.083 h [5] was 982 ng/g and the BPR (Nucleic Acid [17]) was 0.027 mL/g. The BPR (Nucleic Acid [18]) was 0.03 mL/g, the BPR (Nucleic Acid [19]) was 0.032 mL/g and the IC50 [20] was 500 nM. For the same compound, the BPR (Mus musculus [21]) was 0.031 mL/g and the BPR (Mus musculus [22]) was 0.025 mL/g.
